The source made the active and inactive calls. The calls are words filed in the database; no cut-off is given here.
Columns and labels:
[1] = Cytotoxicity against human HuH7 cells after 2 days by MTS assay; format: cell-based, Huh-7
How it was run: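 MTS cell proliferation assay run in parallel with the luciferase replicon assay in the same genotype 1b replicon-bearing Huh7 cells (5000 cells/well, 0.5% DMSO final, 37 °C); CC50 derived.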

Hepatitis C virus [2] = assay: Antiviral activity against Hepatitis C virus genotype 1b infected in human HuH7 cells assessed as inhibition of viral replication after 2 days by luciferase reporter gene assay; format: functional, organism-based, Hepacivirus hominis; details: Huh-7, 48 h
How it was run: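 Huh7 cells carrying a genotype 1b bicistronic HCV replicon plated at 5000 cells/well, kept subconfluent; compound added at 0.5% DMSO final, incubated at 37 °C; luciferase read after 2 days; EC50 from dose response.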

[3] = Selectivity index, ratio of CC50 for human HuH7 cells to EC50 for Hepatitis C virus subtype 1b; format: toxicity, cell-based, Huh-7; details: read-out: Ratio CC50/EC50
How it was run: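 Ratio of CC50 from the MTS assay to EC50 from the luciferase assay, both in genotype 1b bicistronic replicon Huh7 cells run in parallel.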

Hepacivirus hominis = assay: Inhibition of HCV protease up to 10 uM
Rattus norvegicus [4] = assay: Oral bioavailability in Sprague-Dawley rat at 3 mg/kg; format: ADME, organism-based; details: in vivo
How it was run: (§1)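 Female Sprague–Dawley rats dosed with compound in PEG-300 solution, 3 mg/kg orally or 1 mg/kg intravenously; pharmacokinetic parameters derived from plasma exposure after each route.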

[5] = Cmax in Sprague-Dawley rat at 3 mg/kg, po; format: ADME, organism-based; parameters: dose 3 mg/kg, route oral; details: in vivo; how it was run: as §1
Rattus norvegicus [6] = assay: AUC (0 to infinity) in Sprague-Dawley rat at 3 mg/kg, po; format: ADME, organism-based, Plasma; parameters: dose 3 mg/kg, route oral, time infinity; details: in vivo; how it was run: as §1
[7] = Volume of distribution at steady state in Sprague-Dawley rat at 1 mg/kg, iv; format: ADME, organism-based; parameters: dose 1 mg/kg, route intravenous; details: in vivo, read-out: Vdss; how it was run: as §1
[8] = Half life in Sprague-Dawley rat at 1 mg/kg, iv; format: ADME, organism-based; parameters: dose 1 mg/kg, route intravenous; details: in vivo; how it was run: as §1
[9] = Intrinsic clearance in human liver microsomes at 1 uM by LC/MS analysis; format: ADME, Microsome; details: read-out: CLH
How it was run: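 Compound at 1 µM incubated with human liver microsomes (0.5 mg/mL protein) for 0, 10, 20, 30 and 60 min with 1 mM EDTA, 3 mM MgCl2, 1.3 mM NADP, 3.3 mM D-glucose-6-phosphate and 1 unit/mL glucose-6-phosphate dehydrogenase.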

Hepatitis C virus [10] = assay: Antiviral activity against Hepatitis C virus genotype 1b infected in human HuH7 cells assessed as reduction in HCV RNA after 3 days by RT-PCR analysis; format: functional, organism-based, Hepacivirus hominis; details: Huh-7, 72 h
How it was run: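 Huh7 cells with a genotype 1b monocistronic replicon seeded at 5000 cells/well; compound at 0.5% DMSO final, 37 °C; cells harvested 3 days after dosing; replicon RNA measured by real-time RT-PCR, normalised to GAPDH RNA.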

Row | EC50 (Hepatitis C virus [2]) | SMILES | CC50 at 48 h [1] | other results
1 | 5 µM | CCn1c(-c2ccc(NS(=O)(=O)CC)cc2)c(C#N)c2ccc(COC)cc21 | > 100 µM | –
2 | 0.17 µM | CCn1c(-c2ccc(NS(=O)(=O)CC)cc2)c(C#N)c2ccc(OC(F)(F)F)cc21 | 24 µM | selectivity ratio [3]: 141
3 | 3.5 µM | CCn1c(-c2ccc(NS(=O)(=O)CC)cc2)c(C#N)c2c(Cl)cccc21 | 55 µM | –
4 | 9 µM | CCn1c(-c2ccc(NS(=O)(=O)CC)cc2)c(C#N)c2ccc(C(N)=O)cc21 | 55 µM | –
5 | 0.36 µM | CCn1c(-c2ccc(NS(=O)(=O)CC)cc2)c(C#N)c2ccc(C(F)(F)F)cc21 | 18 µM | selectivity ratio [3]: 50
6 | 0.53 µM | CCOc1ccc2c(C#N)c(-c3ccc(NS(=O)(=O)CC)cc3)n(CC)c2c1 | 42 µM | –
7 | 4 µM | CCn1c(-c2ccc(NS(=O)(=O)CC)cc2)c(C#N)c2cc(OC)c(OC)cc21 | > 100 µM | –
8 | 3 µM | CCn1c(-c2ccc(NS(=O)(=O)CC)cc2)c(C#N)c2ccc(CN3CCOCC3)cc21 | 35 µM | –
9 | > 11 µM | CCn1c(-c2ccc(NS(=O)(=O)CC)cc2)c(C#N)c2ccc(C(=O)O)cc21 | > 100 µM | –
10 | 0.59 µM | CCn1c(-c2ccc(NS(=O)(=O)CC)cc2)c(C#N)c2cc(F)ccc21 | 39 µM | –
11 | 7.5 µM | CCn1c(-c2ccc(NS(=O)(=O)CC)cc2)c(C#N)c2cc(Cl)ccc21 | 40 µM | –
12 | 0.29 µM | CCn1c(-c2ccc(NS(=O)(=O)CC)cc2)c(C#N)c2ccc(OC(F)F)cc21 | 20 µM | selectivity ratio [3]: 69
13 | 9 µM | CCn1c(-c2ccc(NS(=O)(=O)CC)cc2)c(C#N)c2ccccc21 | 40 µM | –
14 | 0.22 µM | CCCS(=O)(=O)Nc1ccc(-c2c(C#N)c3ccc(OC(F)F)cc3n2CC)cc1 | 26 µM | –
15 | 3.5 µM | CCn1c(-c2ccc(NS(=O)(=O)CC)cc2)c(C#N)c2ccc(CO)cc21 | 60 µM | –
16 | 0.47 µM | CCn1c(-c2ccc(NS(=O)(=O)CC)cc2)c(C#N)c2ccc(OC)cc21 | 62 µM | selectivity ratio [3]: > 130
17 | 2 µM | CCn1c(-c2ccc(NS(=O)(=O)CC)cc2)c(C#N)c2ccc(O)cc21 | 55 µM | –
18 | 0.59 µM | CCn1c(-c2ccc(NS(=O)(=O)CC)cc2)c(C#N)c2ccc(OCCF)cc21 | 39 µM | selectivity ratio [3]: 66

The next lines start with the compound.

Row | SMILES | EC50 (Hepatitis C virus [2]) | CC50 at 48 h [1] | other results
19 | CCn1c(-c2ccc(C(N)=O)cc2)c(C#N)c2ccc(OC)cc21 | 7.8 µM | > 100 µM | –
20 | CCn1c(-c2ccc(N3CCNS3(=O)=O)cc2)c(C#N)c2ccc(OC)cc21 | 0.9 µM | 30 µM | –
21 | CCn1c(-c2ccc(N3CCCS3(=O)=O)cc2)c(C#N)c2ccc(OC)cc21 | 2 µM | > 50 µM | –
22 | COc1ccc(-n2cc([N+](=O)[O-])c3ccc(OC)cc32)cc1 | 50 µM | – | –
23 | N#Cc1c(-c2ccc(NS(=O)(=O)C3CC3)cc2)n(CC2CC2)c2cc(OC(F)F)ccc12 | 0.17 µM | 25 µM | inhibition (Hepacivirus hominis): inactive; F (Rattus norvegicus [4]): 58%; Cmax [5]: 770 ng/mL; AUC (Rattus norvegicus [6]): 6.8 µM·h; Vd [7]: 2.2 L/kg; half-life [8]: 6.3 h; CLint scaled at 1 µM [9]: < 1 mL/min/kg; EC50 (Hepatitis C virus [10]): 0.18 µM; selectivity ratio [3]: 147
24 | CCn1c(-c2ccc(NC(=O)c3ccccc3)cc2)c(C#N)c2ccc(OC)cc21 | > 100 µM | > 100 µM | –
25 | CCn1c(-c2ccc(OC)cc2)c(C#N)c2ccc(OC)cc21 | 4.1 µM | > 100 µM | –
26 | CCCn1c(-c2ccc(NS(=O)(=O)C3CC3)cc2)c(C#N)c2ccc(OC(F)F)cc21 | 0.25 µM | > 100 µM | –
27 | CCn1c(-c2ccc(NS(=O)(=O)C(C)C)cc2)c(C#N)c2ccc(OC(F)F)cc21 | 0.12 µM | 19 µM | –
28 | CCn1c(-c2ccc(O)cc2)c(C#N)c2ccc(OC)cc21 | 6.1 µM | 50 µM | –
29 | CCS(=O)(=O)Nc1ccc(-c2c(C#N)c3ccc(OC(F)F)cc3n2CC2CC2)cc1 | 0.3 µM | 13 µM | –
30 | CCn1c(-c2ccc(NS(=O)(=O)C(C)C)cc2)c(C#N)c2cc(OC)ccc21 | 7.4 µM | 36 µM | –
31 | CCn1c(-c2ccc(NS(=O)(=O)C3CC3)cc2)c(C#N)c2ccc(OC(F)F)cc21 | 0.1 µM | 23 µM | –
32 | CCn1c(-c2ccc(NC(C)=O)cc2)c(C#N)c2ccc(OC)cc21 | 1.3 µM | 89 µM | –
33 | CCn1c(-c2ccc(S(C)(=O)=O)cc2)c(C#N)c2ccc(OC)cc21 | 2.6 µM | 42 µM | –
34 | CCn1c(-c2ccc(NS(=O)(=O)C(C)C)cc2)c(C#N)c2ccc(OC)cc21 | 0.65 µM | 70 µM | –
35 | CCn1c(-c2ccc(N)cc2)c(C#N)c2ccc(OC)cc21 | 7.7 µM | 100 µM | –
36 | CC(C)S(=O)(=O)Nc1ccc(-c2c(C#N)c3ccc(OC(F)F)cc3n2CC2CC2)cc1 | – | 22 µM | –
37 | CCS(=O)(=O)Nc1ccc(-c2c(C#N)c3ccc(OC(F)F)cc3n2C(C)C)cc1 | 0.2 µM | 12 µM | –
38 | CC(C)n1c(-c2ccc(NS(=O)(=O)C3CC3)cc2)c(C#N)c2ccc(OC(F)F)cc21 | 0.075 µM | 13 µM | –
39 | CCn1c(-c2ccc([S+](C)[O-])cc2)c(C#N)c2ccc(OC)cc21 (configuration not stated) | 4 µM | 52 µM | –
40 | CCOC(=O)Nc1ccc(-c2c(C#N)c3ccc(OC)cc3n2CC)cc1 | 1.3 µM | 41 µM | –
41 | N#Cc1c(-c2ccc(NS(=O)(=O)C3CC3)cc2)n(C2CCC2)c2cc(OC(F)F)ccc12 | 0.19 µM | 20 µM | –
42 | CCn1c(-c2ccc(OC)cc2)c([N+](=O)[O-])c2ccc(OC)cc21 | > 51 µM | – | –
43 | CCOc1ccc(-c2c(C#N)c3ccc(OC)cc3n2CC)cc1 | 3 µM | > 100 µM | –
